In ChEMBL document CHEMBL4368906 (J Med Chem, 2019):
Bridge positions count the residues as written; N and C are the ends. Square brackets hold non-standard residues; d marks the D form. Peptide text beside a SMILES is read from it. NMeW = CN[C@@H](Cc1c[nH]c2ccccc12)C(=O)O; NMeY = CN[C@@H](Cc1ccc(O)cc1)C(=O)O; NMeF = CN[C@@H](Cc1ccccc1)C(=O)O; NMeK = CN[C@@H](CCCCN)C(=O)O; NMeC = CN[C@@H](CS)C(=O)O

Assays:
[1] = target: T1, Urotensin-2 receptor (Homo sapiens, UniProt Q9UKP6); test: Displacement of [125I]-URP or human [125I[-urotensin-2 from human urotensin 2 receptor expressed in HEK293 or CHOK1 cells after 2 hrs by gamma-counting assay; format: cell-based
T1 sequence (Q9UKP6 whole entry): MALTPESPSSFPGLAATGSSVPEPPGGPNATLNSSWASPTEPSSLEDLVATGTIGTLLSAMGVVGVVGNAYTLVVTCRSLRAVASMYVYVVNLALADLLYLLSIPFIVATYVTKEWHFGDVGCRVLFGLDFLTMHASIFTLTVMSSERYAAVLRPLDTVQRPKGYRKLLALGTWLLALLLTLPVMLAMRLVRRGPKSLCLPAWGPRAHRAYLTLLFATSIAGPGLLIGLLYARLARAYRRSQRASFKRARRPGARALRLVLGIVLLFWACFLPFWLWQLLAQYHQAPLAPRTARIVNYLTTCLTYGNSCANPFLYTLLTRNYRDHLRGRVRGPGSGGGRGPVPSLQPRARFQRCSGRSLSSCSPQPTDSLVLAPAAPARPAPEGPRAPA

[2] = target: T2, Urotensin-2 receptor (Rattus norvegicus) (UniProt P49684); test: Agonist activity at urotensin 2 receptor in Sprague-Dawley rat thoracic aortic ring assessed as induction of contraction at 10 uM relative to KCl-induced contraction
T2 sequence (whole entry): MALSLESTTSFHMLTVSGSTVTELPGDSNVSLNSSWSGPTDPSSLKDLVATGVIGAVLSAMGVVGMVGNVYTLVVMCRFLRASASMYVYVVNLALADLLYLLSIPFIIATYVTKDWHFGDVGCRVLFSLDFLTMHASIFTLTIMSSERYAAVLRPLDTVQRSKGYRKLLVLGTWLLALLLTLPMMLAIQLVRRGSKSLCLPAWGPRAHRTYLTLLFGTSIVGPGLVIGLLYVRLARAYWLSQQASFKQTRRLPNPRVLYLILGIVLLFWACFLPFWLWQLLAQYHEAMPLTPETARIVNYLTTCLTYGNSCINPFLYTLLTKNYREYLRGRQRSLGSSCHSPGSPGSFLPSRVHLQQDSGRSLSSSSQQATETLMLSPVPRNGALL
Procedure, shortened: (§1)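 Male Sprague-Dawley rats, 250-300 g. Aortic rings were held in a 5-mL organ bath of oxygenated Krebs-Henseleit buffer. Each vessel was first challenged with KCl, 40 mM final in the bath. Peptides were added cumulatively from 10−11 to 10−5 M. Each contraction was taken as a percentage of the KCl response, divided by the response to hU-II (10−7 M).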

[3] = target: T3, Urotensin-2 receptor (Rattus norvegicus, UniProt P49684); test: Agonist activity at urotensin 2 receptor in Sprague-Dawley rat thoracic aortic ring assessed as induction of contraction relative to KCl-induced contraction; procedure, shortened: as §1
T3 sequence (P49684 whole entry): T2 sequence (whole entry)

[4] = target: T2, Urotensin-2 receptor (Rattus norvegicus); test: Agonist activity at urotensin 2 receptor in Sprague-Dawley rat thoracic aortic ring assessed as induction of contraction relative to urotensin-2; procedure, shortened: as §1
[5] = target: T1, Urotensin-2 receptor; test: Agonist activity at urotensin 2 receptor (unknown origin) expressed in HEK293 cells co-expressing Gq-polycistronic BRET biosensor assessed as induction of Gq activation measured for 5 mins by luminescence detection based BRET assay; format: cell-based

Row | SMILES | Ki [1] | Activity [2] | EC50 [3] | Emax [4] | EC50 [5]
1 | CC(C)[C@H](NC(=O)[C@@H]1CSSC[C@H](NC(=O)[C@H](CC(=O)O)NC(=O)[C@@H]2CCCN2C(=O)[C@@H](NC(=O)[C@@H](N)CCC(=O)O)[C@@H](C)O)C(=O)N[C@@H](Cc2ccccc2)C(=O)N[C@@H](Cc2c[nH]c3ccccc23)C(=O)N[C@@H](CCCCN)C(=O)N(C)[C@@H](Cc2ccc(O)cc2)C(=O)N1)C(=O)O | 2140 nM | 71% | – | – | –
2 | CC(C)[C@H](NC(=O)[C@@H]1CSSC[C@H](NC(=O)[C@@H](N)CC(=O)O)C(=O)N[C@@H](Cc2ccccc2)C(=O)N[C@@H](Cc2c[nH]c3ccccc23)C(=O)N[C@@H](CCCCN)C(=O)N(C)[C@@H](Cc2ccc(O)cc2)C(=O)N1)C(=O)O (H-DCFWK[NMeY]CV-OH; disulfide 2-7) | > 10000 nM | 44% | – | – | –
3 | CC(C)[C@H](NC(=O)[C@@H]1CSSC[C@H](NC(=O)[C@H](CC(=O)O)NC(=O)[C@@H]2CCCN2C(=O)[C@@H](NC(=O)[C@@H](N)CCC(=O)O)[C@@H](C)O)C(=O)N[C@@H](Cc2ccccc2)C(=O)N(C)[C@@H](Cc2c[nH]c3ccccc23)C(=O)N[C@@H](CCCCN)C(=O)N[C@@H](Cc2ccc(O)cc2)C(=O)N1)C(=O)O | 20.4 nM | – | 5.75 nM | 97% | 5.62 nM
4 | CC(C)[C@H](NC(=O)[C@@H]1CSSC[C@H](N(C)C(=O)[C@H](CC(=O)O)NC(=O)[C@@H]2CCCN2C(=O)[C@@H](NC(=O)[C@@H](N)CCC(=O)O)[C@@H](C)O)C(=O)N[C@@H](Cc2ccccc2)C(=O)N[C@@H](Cc2c[nH]c3ccccc23)C(=O)N[C@@H](CCCCN)C(=O)N[C@@H](Cc2ccc(O)cc2)C(=O)N1)C(=O)O | 49 nM | – | 9.77 nM | 112% | –
5 | CC(C)[C@H](NC(=O)[C@@H]1CSSC[C@H](NC(=O)[C@H](C)N)C(=O)N[C@@H](Cc2ccccc2)C(=O)N[C@@H](Cc2c[nH]c3ccccc23)C(=O)N(C)[C@@H](CCCCN)C(=O)N[C@@H](Cc2ccc(O)cc2)C(=O)N1)C(=O)O | 1510 nM | 22% | – | – | –
6 | CC(C)[C@H](NC(=O)[C@@H]1CSSC[C@H](NC(=O)[C@H](C)N)C(=O)N[C@@H](Cc2ccccc2)C(=O)N[C@@H](Cc2c[nH]c3ccccc23)C(=O)N[C@@H](CCCCN)C(=O)N[C@@H](Cc2ccc(O)cc2)C(=O)N1)C(=O)O | 6.31 nM | – | 7.76 nM | 116% | 2.69 nM
7 | CC(C)[C@H](NC(=O)[C@@H]1CSSC[C@H](N(C)C(=O)[C@H](C)N)C(=O)N[C@@H](Cc2ccccc2)C(=O)N[C@@H](Cc2c[nH]c3ccccc23)C(=O)N[C@@H](CCCCN)C(=O)N[C@@H](Cc2ccc(O)cc2)C(=O)N1)C(=O)O | 1.74 nM | – | 4.9 nM | 110% | –
8 | CC(C)[C@H](NC(=O)[C@@H]1CSSC[C@H](NC(=O)[C@H](CC(=O)O)NC(=O)[C@@H]2CCCN2C(=O)[C@@H](NC(=O)[C@@H](N)CCC(=O)O)[C@@H](C)O)C(=O)N[C@@H](Cc2ccccc2)C(=O)N[C@@H](Cc2c[nH]c3ccccc23)C(=O)N[C@@H](CCCCN)C(=O)N[C@@H](Cc2ccc(O)cc2)C(=O)N1C)C(=O)O | 22.9 nM | – | 24.5 nM | 105% | 2.69 nM
9 | CC(C)[C@H](NC(=O)[C@@H]1CSSC[C@H](NC(=O)[C@@H](N)CC(=O)O)C(=O)N(C)[C@@H](Cc2ccccc2)C(=O)N[C@@H](Cc2c[nH]c3ccccc23)C(=O)N[C@@H](CCCCN)C(=O)N[C@@H](Cc2ccc(O)cc2)C(=O)N1)C(=O)O (H-DC[NMeF]WKYCV-OH; disulfide 2-7) | 229 nM | – | 537 nM | 98% | 18.6 nM
10 | CC(C)[C@H](NC(=O)[C@@H]1CSSC[C@H](NC(=O)[C@H](C)N)C(=O)N[C@@H](Cc2ccccc2)C(=O)N(C)[C@@H](Cc2c[nH]c3ccccc23)C(=O)N[C@@H](CCCCN)C(=O)N[C@@H](Cc2ccc(O)cc2)C(=O)N1)C(=O)O | 2.19 nM | – | 83.2 nM | 35% | 13.8 nM
11 | CC(C)[C@H](NC(=O)[C@@H]1CSSC[C@H](NC(=O)[C@H](C)N)C(=O)N[C@@H](Cc2ccccc2)C(=O)N[C@@H](Cc2c[nH]c3ccccc23)C(=O)N[C@@H](CCCCN)C(=O)N(C)[C@@H](Cc2ccc(O)cc2)C(=O)N1)C(=O)O | 5370 nM | 16% | – | – | –
12 | CC(C)[C@H](NC(=O)[C@@H]1CSSC[C@H](NC(=O)[C@@H](N)CC(=O)O)C(=O)N[C@@H](Cc2ccccc2)C(=O)N(C)[C@@H](Cc2c[nH]c3ccccc23)C(=O)N[C@@H](CCCCN)C(=O)N[C@@H](Cc2ccc(O)cc2)C(=O)N1)C(=O)O (H-DCF[NMeW]KYCV-OH; disulfide 2-7) | 1.74 nM | – | 3.39 nM | 105% | 3.63 nM
13 | CC(C)[C@H](NC(=O)[C@@H]1CSSC[C@H](NC(=O)[C@@H](N)CC(=O)O)C(=O)N[C@@H](Cc2ccccc2)C(=O)N[C@@H](Cc2c[nH]c3ccccc23)C(=O)N[C@@H](CCCCN)C(=O)N[C@@H](Cc2ccc(O)cc2)C(=O)N1)C(=O)O (H-DCFWKYCV-OH; disulfide 2-7) | 4.57 nM | – | 5.25 nM | – | 1.86 nM
14 | CC(C)[C@H](NC(=O)[C@@H]1CSSC[C@H](NC(=O)[C@@H](N)CC(=O)O)C(=O)N[C@@H](Cc2ccccc2)C(=O)N[C@@H](Cc2c[nH]c3ccccc23)C(=O)N(C)[C@@H](CCCCN)C(=O)N[C@@H](Cc2ccc(O)cc2)C(=O)N1)C(=O)O (H-DCFW[NMeK]YCV-OH; disulfide 2-7) | > 10000 nM | 42% | – | – | –
15 | CC(C)[C@H](NC(=O)[C@@H]1CSSC[C@H](NC(=O)[C@H](C)N)C(=O)N[C@@H](Cc2ccccc2)C(=O)N[C@@H](Cc2c[nH]c3ccccc23)C(=O)N[C@@H](CCCCN)C(=O)N[C@@H](Cc2ccc(O)cc2)C(=O)N1C)C(=O)O | 3.55 nM | – | 9.55 nM | 44% | 5.25 nM
16 | CC(C)[C@H](NC(=O)[C@@H]1CSSC[C@H](N(C)C(=O)[C@@H](N)CC(=O)O)C(=O)N[C@@H](Cc2ccccc2)C(=O)N[C@@H](Cc2c[nH]c3ccccc23)C(=O)N[C@@H](CCCCN)C(=O)N[C@@H](Cc2ccc(O)cc2)C(=O)N1)C(=O)O (H-D[NMeC]FWKYCV-OH; disulfide 2-7) | 2.95 nM | – | 4.47 nM | 101% | –
17 | CC(C)[C@H](NC(=O)[C@@H]1CSSC[C@H](NC(=O)[C@H](CC(=O)O)NC(=O)[C@@H]2CCCN2C(=O)[C@@H](NC(=O)[C@@H](N)CCC(=O)O)[C@@H](C)O)C(=O)N(C)[C@@H](Cc2ccccc2)C(=O)N[C@@H](Cc2c[nH]c3ccccc23)C(=O)N[C@@H](CCCCN)C(=O)N[C@@H](Cc2ccc(O)cc2)C(=O)N1)C(=O)O | 813 nM | – | 200 nM | 96% | 22.4 nM
18 | CC(C)[C@H](NC(=O)[C@@H]1CSSC[C@H](NC(=O)[C@H](CC(=O)O)NC(=O)[C@@H]2CCCN2C(=O)[C@@H](NC(=O)[C@@H](N)CCC(=O)O)[C@@H](C)O)C(=O)N[C@@H](Cc2ccccc2)C(=O)N[C@@H](Cc2c[nH]c3ccccc23)C(=O)N[C@@H](CCCCN)C(=O)N[C@@H](Cc2ccc(O)cc2)C(=O)N1)C(=O)O [UROTENSIN-II] | – | – | 3.02 nM | – | –
19 | CC(C)[C@H](NC(=O)[C@@H]1CSSC[C@H](NC(=O)[C@@H](N)CC(=O)O)C(=O)N[C@@H](Cc2ccccc2)C(=O)N[C@@H](Cc2c[nH]c3ccccc23)C(=O)N[C@@H](CCCCN)C(=O)N[C@@H](Cc2ccc(O)cc2)C(=O)N1C)C(=O)O (H-DCFWKY[NMeC]V-OH; disulfide 2-7) | 3.55 nM | – | 5.25 nM | 95% | 4.68 nM
